The labels stand for the following.
B1: tRNA (parent)
chain: GUUCCGUUGGCGUAAUGGUAACGCGUCUCCCUCCUAAGGAGAAGACUGCGGGUUCGAGUCCCGUACGGAACG

This passage reports yeast fitness results from the RNAGym collection of RNA variant scans (doi:10.1126/science.aae0568).

Variants at the floor of the assay were thinned out.

This data set covers variants of B1. Put plainly: yeast fitness relative to wild type (ratio to wild type); higher = fitter; tRNA-Arg(CCU), competitive growth, 37 C, YPD. The gist of the method: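 Changes in genotype frequencies gave Darwinian fitness relative to wild type. Frequencies were read by 100-nucleotide paired-end sequencing of gene amplicons before and after pooled Saccharomyces cerevisiae strains, carrying tRNA-Arg(CCU) gene variants at the native locus, were competed in YPD at 37°C for 24 hours in six replicates. A genotype was kept only with ≥ 100 starting reads, and estimates < 0.5 were set to 0.5.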
With C46U U54C G56A, the yeast fitness worked out at 0.642.
The result for C11U C49G A57G reads at most 0.5; that for G6C C27A C30G G41C C61G C62U A69U, at most 0.5; that for C4G G12A C27A C31A G52A G58C A70G, at most 0.5.
The figure for C4A U8G A14U is 0.524; for A45G G51A G67A it is 0.601; for U13C C27U A69U A70C it is at most 0.5.
The figure for U13C C34G A40U A45C A57C C61U is at most 0.5; for U8C C11G C46U it is at most 0.5; for U3A C27U A37U A69C it is at most 0.5.
In the case of C62A A65C, the yeast fitness amounted to 0.766.
The result for A15U C24G A42C U64C reads at most 0.5; that for A14G G67U, 0.776.
The result for G6C A37G A40U A45C C60G reads at most 0.5.
C5G A43G A69C: the yeast fitness was found to be 0.615.
C11A U19C C24G C30U C31U C61U G67C: the yeast fitness was at most 0.5.
The figure for C4G G25A C49U G50U G63C is at most 0.5; for G38U A40G C49U it is at most 0.5.
For the variant G10A A57G C62G C66U, the yeast fitness was at most 0.5.
The figure for A43G A45G C55U G68A is at most 0.5; for A37G C55U G63A it is at most 0.5.
As to G6A C33G C34G A69U, the yeast fitness is at most 0.5.
The result for A20U G38C C46A reads at most 0.5; that for U32C U35C A40G, at most 0.5.
The result for C46U C49A A65U reads 0.554; that for U3A A57U, 0.754; that for C22A C29A, 0.636.
With A15G A21C C24G A40U, the yeast fitness was at most 0.5.
The result for G6C A69C reads 0.852; that for U3C U26C G44C U54A, at most 0.5; that for U13C G67A, 0.848.
The result for A15G C24A G52A reads at most 0.5; that for G6A C24U C61G G68U, at most 0.5; that for G6A C24U A40U A45U, at most 0.5.
The figure for G48A A57G C61U C62U is at most 0.5.
As for C5U G12C G44C, the yeast fitness was determined as 0.53.
The result for G12C A14G G25A G41C C61U G67A reads 0.573; that for C33G A42C C49G G58C C62G, 0.513.
In the case of G9A A21C C22A C66U, the yeast fitness was at most 0.5.
The figure for G12C C30A A42G is 0.562; for C46A G63A G67A it is 0.552; for A20U C27G C30G A36C A70U it is at most 0.5.
Turning to A14C C30A C31G, the yeast fitness is at most 0.5.
With U54A C55A C66G, the yeast fitness was found to be 0.714.
In the case of C5G C11U A21G C60A, the yeast fitness was at most 0.5.
The figure for U32G C61U C66U A69G is at most 0.5; for G17A A20G A36C A37C U53G A70C it is at most 0.5.
For the variant U7C U32G C33G U59C, the yeast fitness was at most 0.5.
The result for U3G C22A G25C C33U reads 0.606; that for A45G G50C U54A G67A, 0.803; that for U32C A37U, 0.729.
The figure for G18A C30G G44C is 0.646; for U2C C29A G44C C46G C62A it is at most 0.5; for G9C C46A it is 0.893.
As to U26A A45U, the yeast fitness was found to be 1.03.
The result for G52C G56C reads at most 0.5; that for A43C G52A A70U, at most 0.5.
Consider G12A U47A G63A A69U, for which the yeast fitness is 0.554.
Turning to A36U C62A, the yeast fitness came to 0.611.
Regarding C4G A15G U54A A70U, the yeast fitness was at most 0.5.
The figure for C27G A37G A69U is 0.537; for C4A C5A A15G U19C it is at most 0.5; for G25A C27G C60A it is at most 0.5.
Consider C22G G67C A69C, for which the yeast fitness is at most 0.5.
The figure for A21G C22U A37U A45G C46G C55A is at most 0.5; for G9A A14U C29G C34A U54A it is at most 0.5.
The result for C5U A20U C49G A69C reads at most 0.5; that for U47C G48C A65C, 0.619.
For C11G C49A, the yeast fitness amounted to 0.522.
Turning to G18C C46U C61G, the yeast fitness was at most 0.5.
The figure for G50C A65G is 0.766.
The figure for A15C U64A is 0.74.
The result for C24U C27U reads 0.972.
For C4U A20U U28C C61G, the yeast fitness is at most 0.5.
The result for C4A C24G A69U reads at most 0.5; that for A15G A65G A70C, 0.714; that for A45G G48A G56C C60G, at most 0.5.
The result for C33U C46A C55G reads 0.604; that for C5A C22U G39A U47C C61U, at most 0.5.
The result for C30U C46G C49U A69C reads at most 0.5; that for A15G C27A, 0.786; that for C5G C22A C31U G50U C60U, at most 0.5.
Turning to U7A C30U C46U C55G, the yeast fitness was at most 0.5.
The figure for G44C C60G is 0.59; for G9C G10C C29G it is at most 0.5.
The result for C33A A36C A43U C46G C62G A69U reads at most 0.5.
The figure for U28A C55G C62G is at most 0.5; for C4G G6C C34G A42G G63C it is at most 0.5.
For the variant U32G G51A C55G, the yeast fitness was at most 0.5.
With A21U C33U G50A, the yeast fitness was 0.621.
As to G10C C33A G48A, the yeast fitness was at most 0.5.
Take C5A C31U A70G: the yeast fitness came out at 0.614.
The figure for U3G U16C C29G is at most 0.5.
The figure for C5U A21G A57C is 0.562; for C24A C34A A37G A57G A65G it is 0.544; for U8A A36U G48C it is 0.668.
The result for C31U A45U reads 1.12; that for U7G C55G G56C, 0.608.
With G18A G25A C31U, the yeast fitness is 0.63.
The result for C30U C31G reads 0.79; that for C27G U35A G52A A57G A69U A70U, at most 0.5; that for U3A C49U A69U, 0.759.
The result for G6C A45C G67C reads 0.536.
The figure for U8A G18C C27U G51C C55A C62U A65U A69U is 0.647; for A40G C49U U59A it is 0.572.
In the case of C31A U32C C46U, the yeast fitness was at most 0.5.
The figure for C11A U26G G44A G52A is 0.55.
The result for C11U C29U G39A reads 0.619; that for G18A G41C A42C C49U, 0.522.
The figure for U2G G10A A69C is at most 0.5; for G12A C29A it is 0.652; for C30A G51A it is 0.774.
As for C4U G50A G67C, the yeast fitness worked out at 0.578.
The figure for A40U G63C is 0.729; for U8C A20G C34G A37G G44A it is 0.627.
The figure for A45U G50A C55G A70U is at most 0.5; for C31A U53A A65U it is at most 0.5.
The result for G9A G10A A21G G56A A65U reads at most 0.5; that for U7A A21U A45C, at most 0.5.
Consider C4G U8C G51A C66A, for which the yeast fitness was at most 0.5.
The figure for C5U A36U C49G is at most 0.5; for G6C G23C C24A C66U it is at most 0.5.
The result for U19C C22G reads 0.978; that for A15C C34A G63C, at most 0.5; that for A40G G41A A42C A43G G44A A70U, at most 0.5.
With C29U A45C U53C C55U G56C C61A C66U, the yeast fitness is at most 0.5.
The result for C5A A14G A20G C30A A40U G41C C61G G63C reads at most 0.5.
The figure for G6A C22G C60A C62U is at most 0.5; for G12A A42U it is 0.856.
Turning to A36C U64C, the yeast fitness amounted to 0.824.
In the case of G18C C49U G56C G58A, the yeast fitness is at most 0.5.
The result for G25A G48C C62A reads 0.611.
With G25C C34G A57G, the yeast fitness was at most 0.5.
The result for C4G U7C C27A A69U reads 0.531; that for U2A C24G A43U C46U, 0.542; that for A15C A20G C31A U59C A69G, at most 0.5.
Regarding G44C A45G G67A, the yeast fitness was determined as 0.695.
The figure for G6A C11U C27A is 0.719.
The result for C22U A36C C60G reads at most 0.5.
The figure for U32A A40C is 0.694; for C27G G39A it is 0.615.
Regarding C11U C30U A65C, the yeast fitness is at most 0.5.
Regarding G6A C11U C33U U64C A70C, the yeast fitness is at most 0.5.
The result for U8A C11U A15G G63C reads at most 0.5; that for C29G G39C U47A, 0.978; that for C11G A40U C62A, at most 0.5.
The result for G23A C27U A37U C60U C61A reads at most 0.5.
The figure for C11G A65C C66G is at most 0.5.
A14G A20C C46G: the yeast fitness amounted to 0.635.
The figure for A14U A20G C24A C31U A37U G48A A69C is at most 0.5.
The figure for A20G C34G A43U C66U is 0.546; for U8C A21C C27U C49U G58C C61A A65U it is at most 0.5; for C24U U32G A40U it is 0.513.
The result for A15U G25C G67A reads at most 0.5; that for G44C A57U, 0.554; that for U28C G58C C62G A70U, at most 0.5.
Take A20G G38A C46U A70U: the yeast fitness is 0.594.
For C4G U8C C34G U47A C49A A65G, the yeast fitness is at most 0.5.
The result for A15G U28G reads 0.646.
The result for C11U G67U reads 0.846; that for C31U U32C C34A C55U, at most 0.5; that for G18C G51A A69G, at most 0.5.
Turning to U2C C30U C33U, the yeast fitness amounted to 0.512.
On to C4U C11G C24A A36U A43C, for which the yeast fitness stood at 0.55.
The figure for A21C C24A A65C is at most 0.5; for G44C A45U U53C it is 0.605.
The figure for C5G G10A C33U A65C G68C is 0.55.
